The source of these data is paper PMC2796831 (Integrative biology : quantitative biosciences from nano to …, 2009).

The tissue uptake is the percentage of the injected dose found per gram of tissue.

Data set [1] has as its system HT1080 xenografted mice. In words: Confocal imaging of live mouse tissues after IV injection. Format: in vivo. The settings on record: for Nuclear uptake in live tumor and tissues: 10 nmol IV, confocal stacks of live tissue, 30 minutes and 6 hours. Put shortly:
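Xenografted HT1080 nude mice got 10 nmol Cy5-labelled peptide IV. Five minutes before sacrifice at 30 min or 6 h, they received IV Hoechst 33342 (250 µg) and rhodamine dextran (800 µg) to mark nuclei and blood pool. Organs were held on ice in HBSS and imaged unfixed by confocal microscopy within 30 min, as 3D stacks 5–60 µm deep. Excitation was 630, 405 and 535 nm.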

Data set [2] concerns naïve athymic nude mice. In words: Acute toxicity of unlabeled peptides after IV injection. The settings on record: 5 µmol/kg IV, isoflurane anesthesia, unlabeled peptide. Format: in vivo.
Data set [3] can be described thus: Biodistribution. It is filed as in vivo, mice. The settings on record: for Time for blood Cy5 fluorescence to decline to the same level: 10 nmol IV, blood from tail artery, average of three mice (Fig. 3B). Put shortly:
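Athymic nude mice carried HT1080 xenografts from 2 million cells injected into the mammary fat pad 5–7 days earlier. Each received 10 nmol Cy5-labelled peptide into the tail vein. Tail-artery blood in capillaries was imaged for Cy5 (640 nm excitation, 700 nm emission). At 30 min and 6 h, organ pieces were homogenised in 10 mM Tris pH 7.6 with 1% SDS, boiled, centrifuged and imaged frozen. Concentration came from tissue-specific spiked standard curves. SUV = (moles/g tissue)/(moles injected/body weight).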

Where [4] appears, read: 10 nmol injection, assuming 20–25g mouse.
The mark [5] stands for this setting: athymic nude, mouse, kidney, iv, 10 nmol.
Setting [6] is: athymic nude, mouse, liver, iv, 10 nmol.
[7] abbreviates: athymic nude, mouse, tumor, iv, 10 nmol.

Each structure is given as a SMILES string. Numbered stars: 1 amine (or outer) side, 2 acyl side, 3 side chain; on linkers, the order of the positions; unused ones are H or OH. Square brackets hold non-standard residues; d marks the D form. Peptide text beside a SMILES is read from it. * marks the point of attachment. X1 = CCN1C(=CC=CC=CC2=[N+](CCCCCC(=O)NCCN3C(=O)CC(*)C3=O)c3ccc(S(=O)(=O)[O-])cc3C2(C)C)C(C)(C)c2cc(S(=O)(=O)O)ccc21; Suc = O=C(CCC(=O)[*:2])[*:1]; Ahx = NCCCCCC(=O)O

As to `CCN1C(=CC=CC=CC2=[N+](CCCCCC(=O)NCCN3C(=O)CC(SC[C@@H](NC(=O)[C@@H](CCCNC(=N)N)NC(=O)[C@@H](CCCNC(=N)N)NC(=O)[C@@H](CCCNC(=N)N)NC(=O)[C@@H](CCCNC(=N)N)NC(=O)[C@@H](CCCNC(=N)N)NC(=O)[C@@H](CCCNC(=N)N)NC(=O)[C@@H](CCCNC(=N)N)NC(=O)[C@@H](CCCNC(=N)N)NC(=O)[C@@H](CCCNC(=N)N)NC(=O)CNC(=O)[C@H](C)NC(=O)[C@H](CC(C)C)NC(=O)CNC(=O)[C@H](CC(C)C)NC(=O)[C@@H]4CCCN4C(=O)CCCCCNC(=O)[C@@H](CCC(=O)O)NC(=O)[C@@H](CCC(=O)O)NC(=O)[C@@H](CCC(=O)O)NC(=O)[C@@H](CCC(=O)O)NC(=O)[C@@H](CCC(=O)O)NC(=O)[C@@H](CCC(=O)O)NC(=O)[C@@H](CCC(=O)O)NC(=O)[C@@H](CCC(=O)O)NC(=O)CCC(=O)O)C(N)=O)C3=O)c3ccc(S(=O)(=O)[O-])cc3C2(C)C)C(C)(C)c2cc(S(=O)(=O)O)ccc21` (stereo partly drawn) [ACPP, succinyl-e8-(x)-PLGLAG-r9-c(Cy5)-NH2] (Suc-[dE][dE][dE][dE][dE][dE][dE][dE][Ahx]PLGLAG[dR][dR][dR][dR][dR][dR][dR][dR][dR][dC](X1)-NH2), the “Nuclear uptake in live tumor and tissues” value in data set [1] is given as “below the detection limit”. For the same compound, the “Nuclear uptake in live tissues at 10 times the usual dose” value in data set [1] (100 nmol or 5 µmol/kg IV, one mouse) is on record as “no detectable nuclear uptake in any tissue”. Besides, the “Tumor fluorescence signal (confocal) compared with CPP” value in data set [1] (HT1080 tumors, 30 minutes and 6 hours after 10 nmol IV (Fig. 5A, B)) is reported as “about four times higher”. Further, in data set [2], the Acute effect result was “no acute effect”. In addition, the “Time for blood Cy5 fluorescence to decline to the same level” value in data set [3] stood at 30 min. Besides, in data set [3] (setting [4]), the “Final peptide concentration in kidney based on SUV” value was 8 to 17 µmol/kg. The “Tumor SUV compared with CPP” value in data set [3] (30 minutes after 10 nmol IV, HT1080 tumor homogenate, n=4 ACPP, n=3 CPP) was “slightly but not significantly greater”. In addition, in data set [3] (6 hours after 10 nmol IV, HT1080 tumor), the “Tumor uptake (SUV) relative to muscle” value is “roughly 4 fold”. In data set [3] (setting [5]), this compound registered a tissue uptake dose at 0.5 h of 28 %ID and a tissue uptake dose at 6 h of 48 %ID. For the same compound, in data set [3] (setting [6]), the tissue uptake dose at 0.5 h was determined as 21 %ID and the tissue uptake dose at 6 h came to 33 %ID. For the same compound, in data set [3] (setting [7]), the SUV at 6 h turned out to be 174 SUV and the tissue uptake at 6 h is 1.7 %ID/g.
Take `CCN1C(=CC=CC=CC2=[N+](CCCCCC(=O)NCCN3C(=O)CC(SC[C@@H](NC(=O)[C@@H](CCCNC(=N)N)NC(=O)[C@@H](CCCNC(=N)N)NC(=O)[C@@H](CCCNC(=N)N)NC(=O)[C@@H](CCCNC(=N)N)NC(=O)[C@@H](CCCNC(=N)N)NC(=O)[C@@H](CCCNC(=N)N)NC(=O)[C@@H](CCCNC(=N)N)NC(=O)[C@@H](CCCNC(=N)N)NC(=O)[C@H](N)CCCNC(=N)N)C(N)=O)C3=O)c3ccc(S(=O)(=O)[O-])cc3C2(C)C)C(C)(C)c2cc(S(=O)(=O)O)ccc21` (stereo partly drawn) [CPP, r9-c(Cy5)-NH2]: the “Nuclear uptake in live tumor and tissues” value in data set [1] is reported as “below the detection limit”. Further, the “Time for blood Cy5 fluorescence to decline to the same level” value in data set [3] is 3 min. The “Final peptide concentration in liver based on SUV” value in data set [3] (setting [4]) lay in the range of 8 to 17 µmol/kg. In data set [3] (setting [5]), this compound showed a tissue uptake dose at 0.5 h of 8 %ID and a tissue uptake dose at 6 h of 9 %ID. In data set [3] (setting [6]), the tissue uptake dose at 0.5 h was 90 %ID and the tissue uptake dose at 6 h is 84 %ID.
